The source made the active and inactive calls. The rule behind the calls is not given here.
Legend:
Format in all cases: functional
Saccharomyces cerevisiae [1] = experiment: Antifungal activity against Saccharomyces cerevisiae MTCC 1344 assessed as zone of inhibition at 25.2 uM incubated for 2 days by cross streak plate method; details: MTCC 1344, 48 h, time 2 day, read-out: IZ
In short: (§1)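 Fungal strain (A. niger MTCC 404 or S. cerevisiae MTCC 1344) was incubated with the compound for 2 days at 37 °C. Growth inhibition was then assessed by the cross streak plate method.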

Staphylococcus aureus = experiment: Antibacterial activity against Staphylococcus aureus MTCC 96 assessed as bacterial growth inhibition by microdilution method
In short: (§2)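 Broth microdilution against Gram-positive and Gram-negative strains. The endpoint is the minimal inhibitory concentration, in µg/ml.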

Pseudomonas aeruginosa = experiment: Antibacterial activity against Pseudomonas aeruginosa MTCC 424 assessed as bacterial growth inhibition by microdilution method; in short: as §2
[2] = Antioxidant activity assessed as DPPH radical scavenging activity
Aspergillus niger [3] = experiment: Antifungal activity against Aspergillus niger MTCC 404 assessed as zone of inhibition at 25.2 uM incubated for 2 days by cross streak plate method; details: MTCC 404, 48 h, time 2 day, read-out: IZ; in short: as §1
Aspergillus niger [4] = experiment: Antifungal activity against Aspergillus niger MTCC 404 assessed as zone of inhibition at 16.8 uM incubated for 2 days by cross streak plate method; details: MTCC 404, 48 h, time 2 day, read-out: IZ; in short: as §1
Saccharomyces cerevisiae [5] = experiment: Antifungal activity against Saccharomyces cerevisiae MTCC 1344 assessed as zone of inhibition at 33.7 uM incubated for 2 days by cross streak plate method; details: MTCC 1344, 48 h, time 2 day, read-out: IZ
In short: (§3)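 S. cerevisiae MTCC 1344 cultures were incubated for 2 days at 37 °C and then tested by the cross streak plate method.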

Bacillus subtilis = experiment: Antibacterial activity against Bacillus subtilis MTCC 441 assessed as bacterial growth inhibition by microdilution method; in short: as §2
Saccharomyces cerevisiae [6] = experiment: Antifungal activity against Saccharomyces cerevisiae MTCC 1344 assessed as zone of inhibition at 16.8 uM incubated for 2 days by cross streak plate method; details: MTCC 1344, 48 h, time 2 day, read-out: IZ; in short: as §1
Escherichia coli = experiment: Antibacterial activity against Escherichia coli MTCC 443 assessed as bacterial growth inhibition by microdilution method; in short: as §2
Aspergillus niger [7] = experiment: Antifungal activity against Aspergillus niger MTCC 404 assessed as zone of inhibition at 33.7 uM incubated for 2 days by cross streak plate method; details: MTCC 404, 48 h, time 2 day, read-out: IZ; in short: as §1
Aspergillus niger [8] = experiment: Antifungal activity against Aspergillus niger MTCC 404 assessed as zone of inhibition at 22.2 uM incubated for 2 days by cross streak plate method; details: MTCC 404, 48 h, time 2 day, read-out: IZ; in short: as §1
Saccharomyces cerevisiae [9] = experiment: Antifungal activity against Saccharomyces cerevisiae MTCC 1344 assessed as zone of inhibition at 29.7 uM incubated for 2 days by cross streak plate method; details: MTCC 1344, 48 h, time 2 day, read-out: IZ; in short: as §1
Saccharomyces cerevisiae [10] = experiment: Antifungal activity against Saccharomyces cerevisiae MTCC 1344 assessed as zone of inhibition at 22.2 uM incubated for 2 days by cross streak plate method; details: MTCC 1344, 48 h, time 2 day, read-out: IZ; in short: as §1
Aspergillus niger [11] = experiment: Antifungal activity against Aspergillus niger MTCC 404 assessed as zone of inhibition at 29.7 uM incubated for 2 days by cross streak plate method; details: MTCC 404, 48 h, time 2 day, read-out: IZ; in short: as §1
Saccharomyces cerevisiae [12] = experiment: Antifungal activity against Saccharomyces cerevisiae MTCC 1344 assessed as zone of inhibition at 14.8 uM incubated for 2 days by cross streak plate method; details: MTCC 1344, 48 h, time 2 day, read-out: IZ; in short: as §1
Aspergillus niger [13] = experiment: Antifungal activity against Aspergillus niger MTCC 404 assessed as zone of inhibition at 14.8 uM incubated for 2 days by cross streak plate method; details: MTCC 404, 48 h, time 2 day, read-out: IZ; in short: as §1
Aspergillus niger [14] = experiment: Antifungal activity against Aspergillus niger MTCC 404 assessed as zone of inhibition at 25.9 uM incubated for 2 days by cross streak plate method; details: MTCC 404, 48 h, time 2 day, read-out: IZ; in short: as §1
Aspergillus niger [15] = experiment: Antifungal activity against Aspergillus niger MTCC 404 assessed as zone of inhibition at 34.5 uM incubated for 2 days by cross streak plate method; details: MTCC 404, 48 h, time 2 day, read-out: IZ; in short: as §1
Saccharomyces cerevisiae [16] = experiment: Antifungal activity against Saccharomyces cerevisiae MTCC 1344 assessed as zone of inhibition at 17.2 uM incubated for 2 days by cross streak plate method; details: MTCC 1344, 48 h, time 2 day, read-out: IZ; in short: as §1
Saccharomyces cerevisiae [17] = experiment: Antifungal activity against Saccharomyces cerevisiae MTCC 1344 assessed as zone of inhibition at 25.9 uM incubated for 2 days by cross streak plate method; details: MTCC 1344, 48 h, time 2 day, read-out: IZ; in short: as §1
Saccharomyces cerevisiae [18] = experiment: Antifungal activity against Saccharomyces cerevisiae MTCC 1344 assessed as zone of inhibition at 34.5 uM incubated for 2 days by cross streak plate method; details: MTCC 1344, 48 h, time 2 day, read-out: IZ; in short: as §3
Aspergillus niger [19] = experiment: Antifungal activity against Aspergillus niger MTCC 404 assessed as zone of inhibition at 17.2 uM incubated for 2 days by cross streak plate method; details: MTCC 404, 48 h, time 2 day, read-out: IZ; in short: as §1
Aspergillus niger [20] = experiment: Antifungal activity against Aspergillus niger MTCC 404 assessed as zone of inhibition at 31.2 uM incubated for 2 days by cross streak plate method; details: MTCC 404, 48 h, time 2 day, read-out: IZ; in short: as §1
Aspergillus niger [21] = experiment: Antifungal activity against Aspergillus niger MTCC 404 assessed as zone of inhibition at 15.6 uM incubated for 2 days by cross streak plate method; details: MTCC 404, 48 h, time 2 day, read-out: IZ; in short: as §1
Saccharomyces cerevisiae [22] = experiment: Antifungal activity against Saccharomyces cerevisiae MTCC 1344 assessed as zone of inhibition at 31.2 uM incubated for 2 days by cross streak plate method; details: MTCC 1344, 48 h, time 2 day, read-out: IZ; in short: as §1
Aspergillus niger [23] = experiment: Antifungal activity against Aspergillus niger MTCC 404 assessed as zone of inhibition at 23.4 uM incubated for 2 days by cross streak plate method; details: MTCC 404, 48 h, time 2 day, read-out: IZ; in short: as §1
Saccharomyces cerevisiae [24] = experiment: Antifungal activity against Saccharomyces cerevisiae MTCC 1344 assessed as zone of inhibition at 15.6 uM incubated for 2 days by cross streak plate method; details: MTCC 1344, 48 h, time 2 day, read-out: IZ; in short: as §1
Saccharomyces cerevisiae [25] = experiment: Antifungal activity against Saccharomyces cerevisiae MTCC 1344 assessed as zone of inhibition at 23.4 uM incubated for 2 days by cross streak plate method; details: MTCC 1344, 48 h, time 2 day, read-out: IZ; in short: as §1

With `O=C(CSc1nnc(-c2ccccc2OCc2cn(-c3ccc(Cl)cc3)nn2)n1Cc1ccccc1)c1ccccc1` as the molecule, how does the zone of inhibition at 25.2 µM (Saccharomyces cerevisiae [1]) read?
The zone of inhibition at 25.2 µM was 5.7 mm.

And the MIC (Staphylococcus aureus)?
Its MIC is 9.7 µg/mL.

And the MIC (Pseudomonas aeruginosa)?
Its MIC is 9 µg/mL.

And the Activity [2]?
Its Activity is “inactive”.

And the zone of inhibition at 25.2 µM (Aspergillus niger [3])?
The zone of inhibition at 25.2 µM was 8 mm.

And the zone of inhibition at 16.8 µM (Aspergillus niger [4])?
The zone of inhibition at 16.8 µM was 6 mm.

What about the zone of inhibition at 33.7 µM (Saccharomyces cerevisiae [5]) of the same molecule?
The zone of inhibition at 33.7 µM was 7 mm.

What about the MIC (Bacillus subtilis) of the same molecule?
The MIC was 5.2 µg/mL.

And the zone of inhibition at 16.8 µM (Saccharomyces cerevisiae [6])?
Its zone of inhibition at 16.8 µM is 5.8 mm.

And the MIC (Escherichia coli)?
Its MIC is 10 µg/mL.

And the zone of inhibition at 33.7 µM (Aspergillus niger [7])?
The zone of inhibition at 33.7 µM was 8.2 mm.

Which zone of inhibition at 22.2 µM (Aspergillus niger [8]) does the source give for `O=C(CSc1nnc(-c2ccccc2OCc2cn(-c3ccc(Cl)cc3)nn2)n1Cc1ccccc1)c1ccc(Br)cc1` here?
The zone of inhibition at 22.2 µM was 2 mm.

What about the zone of inhibition at 29.7 µM (Saccharomyces cerevisiae [9]) of the same molecule?
The zone of inhibition at 29.7 µM was 3 mm.

And the zone of inhibition at 22.2 µM (Saccharomyces cerevisiae [10])?
The zone of inhibition at 22.2 µM was 2 mm.

And the zone of inhibition at 29.7 µM (Aspergillus niger [11])?
Its zone of inhibition at 29.7 µM is 3 mm.

And the zone of inhibition at 14.8 µM (Saccharomyces cerevisiae [12])?
The zone of inhibition at 14.8 µM was 1.5 mm.

What about the zone of inhibition at 14.8 µM (Aspergillus niger [13]) of the same molecule?
Its zone of inhibition at 14.8 µM is 2 mm.

What about the MIC (Staphylococcus aureus) of the same molecule?
Its MIC is 8.5 µg/mL.

And the MIC (Pseudomonas aeruginosa)?
Its MIC is 8.1 µg/mL.

What about the Activity [2] of the same molecule?
Its Activity is “inactive”.

What about the MIC (Bacillus subtilis) of the same molecule?
The MIC was 4.4 µg/mL.

And the MIC (Escherichia coli)?
The MIC was 9 µg/mL.

Which zone of inhibition at 25.2 µM (Saccharomyces cerevisiae [1]) does the source give for `O=C(CSc1nnc(-c2ccccc2OCc2cn(-c3ccccc3)nn2)n1Cc1ccccc1)c1ccc(Cl)cc1` here?
The zone of inhibition at 25.2 µM was 3 mm.

What about the MIC (Staphylococcus aureus) of the same molecule?
Its MIC is 9.5 µg/mL.

And the MIC (Pseudomonas aeruginosa)?
Its MIC is 8.8 µg/mL.

What about the Activity [2] of the same molecule?
Its Activity is “inactive”.

What about the zone of inhibition at 25.2 µM (Aspergillus niger [3]) of the same molecule?
Its zone of inhibition at 25.2 µM is 3 mm.

And the zone of inhibition at 16.8 µM (Aspergillus niger [4])?
The zone of inhibition at 16.8 µM was 1.5 mm.

And the zone of inhibition at 33.7 µM (Saccharomyces cerevisiae [5])?
Its zone of inhibition at 33.7 µM is 3 mm.

What about the MIC (Bacillus subtilis) of the same molecule?
The MIC was 5 µg/mL.

What about the zone of inhibition at 16.8 µM (Saccharomyces cerevisiae [6]) of the same molecule?
Its zone of inhibition at 16.8 µM is 2 mm.

And the MIC (Escherichia coli)?
The MIC was 9.1 µg/mL.

And the zone of inhibition at 33.7 µM (Aspergillus niger [7])?
Its zone of inhibition at 33.7 µM is 3 mm.

What does the source list for `O=C(Sc1nnc(-c2ccccc2OCc2cn(-c3ccc(Cl)cc3)nn2)n1Cc1ccccc1)c1ccccc1`?
zone of inhibition at 25.9 µM (Aspergillus niger [14]): 6 mm; zone of inhibition at 34.5 µM (Aspergillus niger [15]): 7.6 mm; zone of inhibition at 17.2 µM (Saccharomyces cerevisiae [16]): 5 mm; MIC (Staphylococcus aureus): 4.1 µg/mL; MIC (Pseudomonas aeruginosa): 7.3 µg/mL; Activity [2]: inactive; zone of inhibition at 25.9 µM (Saccharomyces cerevisiae [17]): 7 mm; MIC (Bacillus subtilis): 6.5 µg/mL; MIC (Escherichia coli): 6.1 µg/mL; zone of inhibition at 34.5 µM (Saccharomyces cerevisiae [18]): 7.4 mm; zone of inhibition at 17.2 µM (Aspergillus niger [19]): 5.3 mm

Which results are given for `O=C(CSc1nnc(-c2ccccc2OCc2cn(-c3ccccc3)nn2)n1Cc1ccccc1)c1ccccc1`?
zone of inhibition at 25.2 µM (Saccharomyces cerevisiae [1]): 3 mm; MIC (Staphylococcus aureus): 7.9 µg/mL; MIC (Pseudomonas aeruginosa): 7.5 µg/mL; Activity [2]: inactive; zone of inhibition at 25.2 µM (Aspergillus niger [3]): 3 mm; zone of inhibition at 16.8 µM (Aspergillus niger [4]): 2 mm; zone of inhibition at 33.7 µM (Saccharomyces cerevisiae [5]): 3 mm; MIC (Bacillus subtilis): 5 µg/mL; zone of inhibition at 16.8 µM (Saccharomyces cerevisiae [6]): 2 mm; MIC (Escherichia coli): 10 µg/mL; zone of inhibition at 33.7 µM (Aspergillus niger [7]): 3 mm

With `O=C(CSc1nnc(-c2ccccc2OCc2cn(-c3ccccc3)nn2)n1Cc1ccccc1)c1ccc(Br)cc1` as the molecule, how does the zone of inhibition at 31.2 µM (Aspergillus niger [20]) read?
The zone of inhibition at 31.2 µM was 7.6 mm.

What about the zone of inhibition at 15.6 µM (Aspergillus niger [21]) of the same molecule?
The zone of inhibition at 15.6 µM was 5 mm.

What about the zone of inhibition at 31.2 µM (Saccharomyces cerevisiae [22]) of the same molecule?
Its zone of inhibition at 31.2 µM is 7 mm.

And the MIC (Staphylococcus aureus)?
Its MIC is 3.9 µg/mL.

And the MIC (Pseudomonas aeruginosa)?
The MIC was 8.8 µg/mL.

And the Activity [2]?
Its Activity is “inactive”.

What about the zone of inhibition at 23.4 µM (Aspergillus niger [23]) of the same molecule?
Its zone of inhibition at 23.4 µM is 7.4 mm.

And the zone of inhibition at 15.6 µM (Saccharomyces cerevisiae [24])?
Its zone of inhibition at 15.6 µM is 6 mm.

What about the MIC (Bacillus subtilis) of the same molecule?
Its MIC is 4.2 µg/mL.

And the MIC (Escherichia coli)?
Its MIC is 4.5 µg/mL.

And the zone of inhibition at 23.4 µM (Saccharomyces cerevisiae [25])?
Its zone of inhibition at 23.4 µM is 6.5 mm.
